According to publication PMC2121072 (The Journal of Cell Biology, 1996):

Legend:
fusion proteins = experiment: Competition of labeled ATP binding to fusion proteins; settings: excess of cold, nonlabeled competitor nucleotide
PDZ domains = experiment: Nucleotide binding with radiolabeled GTP; settings: data not shown
[1] = tested on: GST-PDZ3 fusion protein of Dlg; experiment: In vitro ATP binding, Dlg GST-PDZ3; set-up: species or system Drosophila; settings: data not shown
Outline: (§1)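 Solution assay: purified protein (GST fusions eluted from glutathione beads with 5.0 mM reduced glutathione, then dialysed into binding buffer) incubated with [γ-32P]ATP (100-500 nCi) plus 100 nM cold ATP. Buffer: 10 mM Hepes pH 7.6, 50 mM KCl, 75 mM NaCl, 1.0 mM MgCl2, 1.0 mM EGTA. Incubated 3 h on ice, filtered through nitrocellulose, washed, scintillation-counted. GST or BSA nonspecific controls; duplicate or triplicate.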

[2] = target: T1, GST-PDZ 1+2+3 fusion protein of hDlg (Homo sapiens, UniProt Q12959); experiment: Solution nitrocellulose filter ATP-binding assay, GST-PDZ1+2+3 of hDlg; settings: Scatchard analysis, Fig. 4 inset
T1 sequence (Q12959 201-584): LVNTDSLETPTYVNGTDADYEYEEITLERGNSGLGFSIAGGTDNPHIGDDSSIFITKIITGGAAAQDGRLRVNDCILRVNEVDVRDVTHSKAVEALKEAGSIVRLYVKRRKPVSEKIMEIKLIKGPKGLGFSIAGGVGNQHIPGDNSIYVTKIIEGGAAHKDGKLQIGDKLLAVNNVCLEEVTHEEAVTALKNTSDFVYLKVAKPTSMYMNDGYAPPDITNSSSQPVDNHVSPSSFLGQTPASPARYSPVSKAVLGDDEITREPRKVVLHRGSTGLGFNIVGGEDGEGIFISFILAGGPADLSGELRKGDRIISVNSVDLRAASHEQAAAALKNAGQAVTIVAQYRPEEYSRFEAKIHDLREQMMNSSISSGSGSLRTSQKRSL
Outline: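 Scatchard: 2.0 µg glutathione-eluted, dialysed GST-PDZ1+2+3 incubated in solution with increasing ATP concentrations plus [γ-32P]ATP, 3 h on ice in Hepes pH 7.6 buffer containing 1.0 mM MgCl2. Bound label captured on nitrocellulose filter, washed, scintillation-counted. Parallel GST control at each ATP concentration; cold ATP quantified by absorbance at 259 nm; each value is the average of duplicates.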

[3] = target: T1, GST-PDZ 1+2+3 fusion protein of hDlg; experiment: Surface plasmon resonance; format: binding; settings: 0.5 or 2.0 mM ATP-Mg2+ complex; orientation of the experiment not stated; data not shown
PDZ 3 domain of hDlg = experiment: Solution filter ATP-binding assay, PDZ3 of hDlg; set-up: species or system human; settings: 100 nM cold ATP, pH 7.6, 3 h on ice, Fig. 3 B
Outline: as §1

Compound	binding of labeled ATP in presence of competitor (fusion proteins)	binding of radiolabeled GTP (PDZ domains)	ATP binding [1]	ATP binding sites (Scatchard) [2]	effect of ATP on GST-PDZ 1+2+3 / Kv1.4 peptide binding affinity [3]	ATP binding (PDZ 3 domain of hDlg)
Nc1nc2c(ncn2[C@@H]2O[C@H](COP(=O)(O)OP(=O)(O)OP(=O)(O)O)[C@@H](O)[C@H]2O)c(=O)[nH]1 [GTP]	succeeded	no binding				
Nc1ncnc2c1ncn2[C@@H]1O[C@H](COP(=O)(O)OP(=O)(O)OP(=O)(O)O)[C@@H](O)[C@H]1O [ATP]	failed		binds ATP in vitro	single class of binding sites	No effect on the binding affinity	inactive for ATP binding
